PMC3144758 (Bioorganic chemistry, 2010)

Molecular target: Tip60 (Homo sapiens, UniProt Q92993)
Assay: Radioactive HAT inhibition assay, Tip60
Type: biochemical
Summary of the method: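 Recombinant Tip60 acetylates H4 N-terminal 20-mer peptide (100 μM) using [14C]acetyl-CoA (10 μM) at varied DMSO levels, 30 °C, in 50 mM HEPES pH 8.0, 0.1 mM EDTA, 50 μg/mL BSA, 1 mM DTT. Enzyme added after 5 min equilibration. Initial rates measured (<10% substrate consumed) by P81 filter binding, bicarbonate washes and scintillation. Readouts are fractional activity retained and IC50 (50% activity blocked). Runs at least twice.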

Tip60, sequence (Q92993 whole entry): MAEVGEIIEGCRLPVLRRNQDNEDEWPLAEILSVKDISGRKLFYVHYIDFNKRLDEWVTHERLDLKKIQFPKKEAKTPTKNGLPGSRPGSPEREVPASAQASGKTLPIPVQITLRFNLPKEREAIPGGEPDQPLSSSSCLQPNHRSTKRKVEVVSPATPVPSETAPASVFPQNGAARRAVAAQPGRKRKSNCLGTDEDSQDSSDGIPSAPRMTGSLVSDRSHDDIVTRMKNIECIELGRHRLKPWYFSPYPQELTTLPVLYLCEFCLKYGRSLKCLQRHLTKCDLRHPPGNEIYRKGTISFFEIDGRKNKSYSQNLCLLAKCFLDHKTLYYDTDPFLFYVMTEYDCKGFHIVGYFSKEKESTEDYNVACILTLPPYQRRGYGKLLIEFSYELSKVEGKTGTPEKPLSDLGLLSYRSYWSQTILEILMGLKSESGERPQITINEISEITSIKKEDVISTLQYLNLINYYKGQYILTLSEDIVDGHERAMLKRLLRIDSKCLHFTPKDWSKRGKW

IC50 of DMSO on Tip60 activity (DMSO (v/v), H4-20 100 μM, [14C]acetyl-CoA 10 μM): 37% | Retained activity of Tip60 (at 30% of DMSO): 90%
SMILES: C[S+](C)[O-] [DMSO]
